Platelet DG rel – modulates dense granule release in human platelets | inhibition, %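 (compounds screened at 7.5 µM in platelet-rich plasma)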 | AID 1663 | human platelet-rich plasma, SFLLRN dense granule ATP release, luminescence | hit rate 0.22% among 300,000;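 active means mean replicate score, as percent of positive control, at or above 50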
STAT1 inh – STAT1 signaling inhibition. hit rate 0.35% among 200,000. NIH 3T3 STAT1-luciferase reporter, IFN-gamma, luminescence. inhibition, % at 5.5 µM. AID 920;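 active means inhibition above a set limit, the mean inhibition across all tested compounds plus 3 SD, cut at about 34% in these data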;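 further: 0% = IFN-gamma with DMSO and 100% = IFN-gamma with 300 µM nifuroxazide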
PPC-1+TRAIL kill – PPC-1 cancer cell killing with TRAIL present; PPC-1 cells + TRAIL, ATPLite viability luminescence; hit rate 0.41% among 220,000; cell killing (% activity), % at 4 µM or 5 µM;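 active means cell killing above 50% in the first pass at 4 µM, then a duplicate retest at 5 µM averaging 50% or more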;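 further: plate controls were cells with TRAIL plus DMSO for no effect and medium-only wells lacking cells for full effect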
H9c2 TAG inh – reduces triacylglycerol accumulation in H9c2 cells; inhibition, % at 12.5 µM; Nile Red lipid (TAG) fluorescence; cells loaded with 200 µM oleic acid; hit rate 0.66% among 230,000;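 active means pattern-corrected inhibition of lipid staining of at least 50% with the nuclear-stain viability signal not falling by more than 50%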;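 further: 0% = DMSO wells and 100% = triacsin C control wells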
Hep lipid drop – modulators of hepatic lipid droplet formation. AML12 mouse hepatocytes, oleate lipid droplets, BODIPY imaging. inhibition, % at 6.5 µM. hit rate 0.4% among 240,000. AID 1656;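 active means lipid droplet intensity inhibited by at least 50%, with more than 500 cells counted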
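Material – mouse AML12 hepatocyte cell line, fixed after treatment · Compound dosing – one dose, 6.5 µM compound · Times – compound with oleate, overnight · Measured by – Image-based BODIPY and DAPI two-channel analysis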
STAT3 inh-1 – reduces IL-6 driven STAT3 reporter signal; AID 862; hit rate 0.89% among 190,000; U3A cells, IL-6 STAT3-luciferase reporter, luminescence; host cell line lacks STAT1; inhibition, % at 5.5 µM;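 active means inhibition above the mean inhibition across all screened compounds plus 3 SD, cut at about 44% in these data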;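 further: 0% = DMSO only wells and 100% = 100 µM nifuroxazide control wells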
STAT3 inh-2 – STAT3 inhibition, confirmation assay; hit rate 45% among 1,200; shares compounds with STAT3 inh-1; U3A cells, IL-6 STAT3 luciferase reporter, luminescence; cell line lacks STAT1; inhibition, % at 5.7 µM;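 active means inhibition above the hit cutoff computed for the primary STAT3 screen, cut at about 44% in these data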;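 further: 0% = IL-6 plus DMSO and 100% = IL-6 plus nifuroxazide control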
NFkB inh STAT3ct – inhibits NF-kappaB, counter-screen to STAT3 inhibitors. shares compounds with STAT3 inh-1. HEK293T NF-kB luciferase reporter, TNF-alpha induced. inhibition, % at 5.7 µM. hit rate 36% among 1,200;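 active means inhibition above the mean of solvent-only control wells plus 3 SD, cutoff set per campaign, cut at about 13% in these data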;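 further: 0% = TNF-alpha with DMSO and 100% = TNF-alpha with MG high control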
STAT1 inh STAT3c – counter-screen for STAT3 inhibitors: STAT1 inhibition. shares compounds with STAT3 inh-1. NIH 3T3 STAT1-luciferase reporter, IFN-gamma induced, luminescence. inhibition, % at 5.7 µM. hit rate 27% among 1,200. AID 1317;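 active means inhibition above the mean plus 3 SD of solvent-only control wells, limit set per screening run, cut at about 16% in these data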;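 further: 0% = DMSO with IFN-gamma and 100% = nifuroxazide control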
* marks the source's active call; other numbers are inactive results; nt = no result given. Rows were chosen to be rich in hits. Some 1.5% of all compounds tested hit in one or more screens of this group.

SMILES	Platelet DG rel	STAT1 inh	PPC-1+TRAIL kill	H9c2 TAG inh	Hep lipid drop	STAT3 inh-1	STAT3 inh-2	NFkB inh STAT3ct	STAT1 inh STAT3c
O=C(NCc1ccccc1CN1CCCC1)c1cccc(N2CCCC2=O)c1	nt	nt	nt	12.2	nt	nt	nt	nt	nt
O=C(CSCCO)Nc1ccc(C23CC4CC(CC(C4)C2)C3)cc1	-1.7	-17.7	15.6	24.4	-6.4	43.9*	32.7	22.3*	-28.8
Fc1ccc(F)c(C2=NNC(=Nc3ccccc3F)SC2)c1	-0.7	-48.0	29.8	nt	-0.5	-14.4	nt	nt	nt
C[C@H](O)[C@@H]1C(=O)N2CCc3ccc(-c4ccccc4)cc3[C@@H]2C[C@@H]1N(C)C(=S)Nc1ccc(F)cc1	nt	nt	nt	8.3	nt	nt	nt	nt	nt
CC(=O)c1cccc(-c2ccnc3c2CC(C(=O)NCc2cccs2)O3)c1 (stereo unspecified)	nt	nt	nt	91.3	nt	nt	nt	nt	nt
C=CC[C@@H](CC(=O)N[C@@H](CO)Cc1ccccc1)C(=O)N[C@H](COC(=O)[C@@H](CC=C)Cc1ccc(F)cc1)C(C)(C)C	nt	nt	nt	21.8	nt	nt	nt	nt	nt
CC(C)COc1ccc(-c2nnc(-c3ccco3)o2)cc1	9.0	-18.9	15.6	nt	0.7	63.2*	42.1	-2.6	-52.5
Cc1cccc2cc3c(N)c(C#N)sc3nc12	0.2	-11.4	9.9	3.5	nt	50.2*	29.5	-6.6	-27.3
Cn1nc(C(C)(C)C)cc1C(=O)NCc1ccc(N2CCCC2=O)cc1	2.2	22.0	12.2	nt	-96.3	58.9*	62.8*	29.2*	33.0*
Cc1ccc(C(=O)/C=C/Nc2ccc3c(c2)OCO3)cc1	7.5	-28.1	49.6	3.3	nt	56.3*	1.5	-26.7	-142.2
Cc1nc(C)c(C(=O)Nc2ncc([N+](=O)[O-])s2)o1	32.7	29.8	25.6	-11.0	-4.3	67.7*	20.1	-4.1	-80.2
CCCC(=O)N(Cc1cc(=O)[nH]c2ccccc12)c1cccc(C)c1	-4.7	nt	nt	nt	-30.9	nt	nt	nt	nt
O=C(Nc1ccc(S(=O)(=O)Nc2ccccc2)cc1)c1ccc(CN2CCOCC2)cc1	6.3	21.3	-13.6	-5.7	-14.3	83.9*	77.5*	27.5*	4.5
COc1ccc(C(=O)Nc2ccc(S(=O)(=O)N3CCc4ccccc43)cc2)cc1	-4.3	5.3	nt	nt	nt	51.3*	39.1	13.2*	2.2
Cc1ccc2nc(-c3ccc(NC(=O)COC(=O)c4ccco4)cc3)sc2c1	5.0	-44.8	55.1*	nt	-1.5	50.5*	28.3	-20.3	-64.0
CCOC(=O)NC(=S)Nc1ccc(OC)cc1	-3.3	-14.3	19.6	-3.7	-10.0	8.1	nt	nt	nt
CCOc1ccc(NC(=O)N2CCN(c3nc4ccccc4s3)CC2)cc1	-4.1	25.0	13.4	-20.9	nt	54.8*	39.4	3.3	16.7*
O=c1[nH]c(N2CCOCC2)nc2c1CCCC2	0.5	6.7	28.5	-7.0	6.0	97.3*	2.5	-7.0	-5.6
CC(=O)Nc1ccc2oc(-c3cc(F)c(F)cc3Cl)nc2c1	-5.1	-36.6	-15.1	10.2	1.2	46.1*	32.4	-24.1	-91.3
COc1ccc2cc(-c3cc(C(=O)OCC(=O)Nc4c(C)n(C)n(-c5ccccc5)c4=O)c4ccccc4n3)ccc2c1	-10.3	-10.2	92.4*	nt	-11.6	46.6*	55.6*	10.0	-15.3
CC(=O)c1ccc(N/C=C\C(=O)c2ccc(C)cc2)cc1	1.6	-54.4	27.8	-12.8	-5.3	9.5	nt	nt	nt
CC(=O)Nc1cc(-c2ccc(CO)cc2)cn2c(-c3cccc(C(F)(F)F)c3)cnc12	nt	nt	nt	0.4	nt	nt	nt	nt	nt
C/C(=N\Nc1nc2ccccc2s1)c1ccc(Br)s1	-3.2	3.0	12.5	nt	4.1	-22.3	nt	nt	nt
Cc1ccnc(SCC(=O)Nc2sc3c(c2C#N)CCCC3)n1	-5.5	14.8	8.2	-44.1	nt	71.9*	56.9*	15.3*	16.9*
CN(C)S(=O)(=O)c1ccc(C(=O)Nc2nc(-c3cc4ccccc4o3)cs2)cc1	7.2	15.3	24.6	nt	-4.5	52.9*	75.8*	20.2*	16.3*
O=C(O)CNc1nc(NCc2ccc(Cl)cc2)ccc1[N+](=O)[O-]	nt	nt	nt	-8.4	nt	nt	nt	nt	nt

Screens from PubChem BioAssay.
